Source: ChEMBL document CHEMBL1146084, “Discovery of orally efficacious melanin-concentrating hormone receptor-1 antagonists as antiobesity agents. Synthesis, SAR, and biological evaluation of bicyclo[3.1.0]hexyl ureas” (J Med Chem, 2006)
pKi: −log10 of the molar value.

Tests used:
[1] = (§1) AUC (0-6h) in rat at 10 mg/kg, po; assay type: ADME, organism-based, Plasma; design: time < 6 hr, dose 10 mg/kg, route oral; details: plasma
[2] = biological target: T1, Melanin-concentrating hormone receptor 1 (Homo sapiens, UniProt Q99705); test: Displacement of [125I]MCH from human MCHR1 expressed in CHO cell; assay type: cell-based
[3] = biological target: Melanin-concentrating hormone receptor 1 (Mus musculus) (UniProt Q8JZL2); test: Receptor occupancy ex vivo by displacement of [125I]S36057 binding from MCHR1 in C57BL/6N mouse brain after 6 hrs at 30 mg/kg, po; assay type: functional, organism-based; design: dose 30 mg/kg
Procedure, shortened: (§2)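 Male C57Bl/6NCrl:BR mice given vehicle (HPβCD) or compound orally; killed by CO2 at 6 or 24 h post-dose (chronic studies: 24 h after last daily dose, n = 3/group). 16 µm frozen caudate putamen sections incubated 30 min at room temperature with 700 pM [125I]-S36057 in MCH-R1 binding buffer; 1 µM MCH defines nonspecific binding. Phosphorimager quantitation; % inhibition versus vehicle.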

Mus musculus [4] = test: Reduction of food intake in orally dosed C57BL/6N DIO mouse after 24 hrs at 30 mg/kg relative to control; assay type: functional; details: route oral
Procedure, shortened: (§3)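 Male C57Bl/6NCrl:BR mice made obese on a 45%-fat diet, individually housed, 12 h light/dark, 22 °C; acclimated to oral 20% hydroxypropyl-β-cyclodextrin vehicle for 2-3 days. Single oral 30 mg/kg dose in 20% HPβCD; food intake weighed to 0.01 g at 2, 6 and 24 h, expressed as % of vehicle ± SEM.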

Mus musculus [5] = test: Reduction of food intake in orally dosed C57BL/6N DIO mouse after 2 hrs at 30 mg/kg relative to control; assay type: functional; design: Activity: scale not given: the % may be the effect or the level left; details: route oral; procedure, shortened: as §3
Mus musculus [6] = test: Reduction of food intake in orally dosed C57BL/6N DIO mouse after 6 hrs at 30 mg/kg relative to control; assay type: functional; details: route oral; procedure, shortened: as §3
[7] = biological target: Melanin-concentrating hormone receptor 1 (Mus musculus) (UniProt Q8JZL2); test: Receptor occupancy ex vivo by displacement of [125I]S36057 binding from MCHR1 in C57BL/6N mouse brain after 24 hrs at 30 mg/kg, po; assay type: functional, organism-based; design: dose 30 mg/kg; procedure, shortened: as §2
[8] = biological target: T1, Melanin-concentrating hormone receptor 1; test: Inhibition of MCH-mediated calcium influx in CHO cells expressing human MCHR1 by FLIPR assay; assay type: functional, cell-based
Procedure, shortened: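 After two washes, treated with vehicle (buffer, 2% DMSO) or compound, then stimulated with 30 nM MCH; intracellular Ca²⁺ change read by FLIPR.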

Rattus norvegicus = test: as §1; assay type: ADME, organism-based, Plasma; design: time < 6 hr, dose 10 mg/kg, route oral; details: in vivo, 6 h

T1 sequence (Q99705 whole entry): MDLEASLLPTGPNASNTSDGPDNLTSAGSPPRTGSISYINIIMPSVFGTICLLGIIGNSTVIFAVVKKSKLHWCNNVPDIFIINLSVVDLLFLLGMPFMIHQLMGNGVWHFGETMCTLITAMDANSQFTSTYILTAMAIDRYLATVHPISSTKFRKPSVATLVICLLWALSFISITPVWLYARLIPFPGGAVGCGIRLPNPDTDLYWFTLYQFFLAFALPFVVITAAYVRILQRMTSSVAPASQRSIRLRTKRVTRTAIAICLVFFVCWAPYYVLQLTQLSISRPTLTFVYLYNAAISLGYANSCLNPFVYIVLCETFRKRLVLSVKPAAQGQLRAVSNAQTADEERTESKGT
Melanin-concentrating hormone receptor 1 (Mus musculus), sequence (Q8JZL2 whole entry): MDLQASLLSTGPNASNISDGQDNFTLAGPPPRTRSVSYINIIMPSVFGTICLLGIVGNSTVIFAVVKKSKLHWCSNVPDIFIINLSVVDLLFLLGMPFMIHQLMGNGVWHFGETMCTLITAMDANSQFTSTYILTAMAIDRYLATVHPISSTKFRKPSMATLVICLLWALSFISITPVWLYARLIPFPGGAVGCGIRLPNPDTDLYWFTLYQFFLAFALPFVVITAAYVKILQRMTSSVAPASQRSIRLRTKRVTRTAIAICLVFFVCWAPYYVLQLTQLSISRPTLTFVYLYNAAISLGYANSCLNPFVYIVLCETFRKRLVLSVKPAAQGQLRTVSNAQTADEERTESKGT

SMILES	AUC(0-t) at 6 h [1] [ng·h/mL]	pKi [2]	Activity [3] [%]	Activity [7] [%]	further results
N#Cc1cccc([C@@]23CC[C@H](N(CCN4CCCC4)C(=O)Nc4cc(Cl)cc(Cl)c4)[C@@H]2C3)c1	1490	7.82	69	–	–
CN1CCN(CCCN(C(=O)Nc2ccc(F)c(Cl)c2)[C@@H]2CC[C@]3(c4cccc(Cl)c4)C[C@H]23)CC1	436	–	–	–	–
N#Cc1cccc([C@]23CC[C@@H](N(CCN4CC[C@@H](O)C4)C(=O)Nc4ccc(F)c(C(F)(F)F)c4)[C@H]2C3)c1	2190	–	81	–	Food intake (% of vehicle control) (Mus musculus [4]): 80.8%; Food intake (% of vehicle) (Mus musculus [5]): 65.7%; Food intake (% of vehicle control) (Mus musculus [6]): 68.2%
N#Cc1cccc(C2=CC(N(CCN3CCCC3)C(=O)Nc3cc(Cl)cc(Cl)c3)CC2)c1 (configuration not stated)	–	6.22	–	–	–
CN1CCN(CCN(C(=O)Nc2ccc(F)c(C(F)(F)F)c2)[C@@H]2CC[C@]3(c4cccc(C#N)c4)C[C@H]23)CC1 (relative stereo)	1460	–	53	–	–
CN1CCN(CCCN(C(=O)Nc2ccc(F)c(Cl)c2)[C@@H]2CC[C@]3(c4cc(F)cc(F)c4)C[C@H]23)CC1 (relative stereo)	2740	8.15	65	0	–
CN1CCN(CCCN(C(=O)Nc2ccc(F)c(Cl)c2)[C@@H]2CC[C@]3(c4ccc(F)c(F)c4)C[C@H]23)CC1 (relative stereo)	1610	8.36	97	0	–
CN1CCN(CCCN(C(=O)Nc2ccc(F)c(C(F)(F)F)c2)[C@@H]2CC[C@]3(c4ccc(F)c(C#N)c4)C[C@H]23)CC1 (relative stereo)	3080	8.40	81	36	–
CN1CCN(CCCN(C(=O)Nc2ccc(F)c(Cl)c2)[C@@H]2CC[C@]3(c4cccc(S(C)(=O)=O)c4)C[C@H]23)CC1 (relative stereo)	–	6.14	–	–	–
COc1ccc([C@]23CC[C@@H](N(CCCN4CCN(C)CC4)C(=O)Nc4ccc(F)c(C(F)(F)F)c4)[C@H]2C3)cc1 (relative stereo)	438	8.55	100	7	Kb [8]: 9 nM
CN1CCN(CCCN(C(=O)Nc2ccc(F)c(C(F)(F)F)c2)[C@@H]2CC[C@]3(c4ccc(C#N)c(F)c4)C[C@H]23)CC1 (relative stereo)	1660	8.46	100	6	–
Cc1cccc([C@]23CC[C@@H](N(CCCN4CCN(C)CC4)C(=O)Nc4ccc(F)c(Cl)c4)[C@H]2C3)c1 (relative stereo)	–	7.48	0	4	–
CN1CCN(CCCN(C(=O)Nc2ccc(F)c(Cl)c2)[C@@H]2CC[C@]3(c4ccc(S(C)(=O)=O)cc4)C[C@H]23)CC1 (relative stereo)	2340	8.03	8	–	–
CN1CCN(CCCN(C(=O)Nc2ccc(F)c(Cl)c2)[C@@H]2CC[C@]3(c4cccc(OC(F)(F)F)c4)C[C@H]23)CC1 (relative stereo)	504	7.54	39	12	–
COc1cccc([C@]23CC[C@@H](N(CCCN4CCN(C)CC4)C(=O)Nc4ccc(F)c(C(F)(F)F)c4)[C@H]2C3)c1 (relative stereo)	571	8.54	73	0	Kb [8]: 8 nM
CN1CCN(CCCN(C(=O)Nc2ccc(F)c(Cl)c2)[C@@H]2CC[C@]3(c4cccc(NS(C)(=O)=O)c4)C[C@H]23)CC1 (relative stereo)	–	6.40	–	–	–
N#Cc1cccc([C@]23CC[C@@H](N(CCN4CCCCC4)C(=O)Nc4ccc(F)c(Cl)c4)[C@H]2C3)c1 (relative stereo)	999	–	57	–	–
CN1CCN(CCCN(C(=O)Nc2ccc(F)c(C(F)(F)F)c2)[C@@H]2CC[C@]3(c4cccc(F)c4)C[C@H]23)CC1 (relative stereo)	888	8.64	85	10	–
CN1CCN(CCCN(C(=O)Nc2ccc(F)c(Cl)c2)[C@H]2CC[C@@H](c3cccc(C#N)c3)C2)CC1 (relative stereo)	–	5.66	–	–	–
CS(=O)(=O)c1ccc([C@]23CC[C@@H](N(CC4CCN(S(C)(=O)=O)CC4)C(=O)Nc4ccc(F)c(Cl)c4)[C@H]2C3)cc1 (relative stereo)	–	6.01	–	–	–

SMILES	AUC(0-t) at 6 h [1] [ng·h/mL]	pKi [2]	Activity [3] [%]	Activity [7] [%]	further results
N#Cc1ccc([C@]23CC[C@@H](N(CCCN4CCNCC4)C(=O)Nc4ccc(F)c(C(F)(F)F)c4)[C@H]2C3)cc1 (relative stereo)	3470	8.10	27	0	Kb [8]: 9 nM
N#Cc1cccc([C@]23CC[C@@H](N(CCCCN4CCOCC4)C(=O)Nc4ccc(F)c(C(F)(F)F)c4)[C@H]2C3)c1 (relative stereo)	450	8.60	64	–	Food intake (% of vehicle control) (Mus musculus [4]): 94.1%; Food intake (% of vehicle) (Mus musculus [5]): 88%; Food intake (% of vehicle control) (Mus musculus [6]): 83.4%
N#Cc1cccc([C@]23CC[C@@H](N(CCN4CCCC4)C(=O)Nc4ccc(F)c(Cl)c4)[C@H]2C3)c1 (relative stereo)	822	–	–	–	–
CC(C)CN1CCN(CCN(C(=O)Nc2ccc(F)c(C(F)(F)F)c2)[C@@H]2CC[C@]3(c4cccc(C#N)c4)C[C@H]23)CC1 (relative stereo)	140	–	40	–	–
CN1CCN(CCCN(C(=O)Nc2ccc(F)c(C(F)(F)F)c2)[C@@H]2CC[C@]3(c4ccc(F)cc4)C[C@H]23)CC1 (relative stereo)	2170	8.74	100	29	Kb [8]: 15 nM
CN1CCN(CCCN(C(=O)Nc2ccc(F)c(Cl)c2)[C@@H]2CC[C@@H](c3cccc(C#N)c3)C2)CC1 (relative stereo)	–	6.79	–	–	–
CN1CCN(CCCN(C(=O)Nc2ccc(F)c(Cl)c2)[C@@H]2CC[C@]3(c4ccsc4)C[C@H]23)CC1 (relative stereo)	–	7.89	25	12	–
CN1CCN(CCCN(C(=O)Nc2ccc(F)c(Cl)c2)[C@@H]2CC[C@]3(c4ccccc4)C[C@H]23)CC1 (relative stereo)	1130	–	79	0	–
CN1CCN(CCCCN(C(=O)Nc2ccc(F)c(C(F)(F)F)c2)[C@@H]2CC[C@]3(c4cccc(C#N)c4)C[C@H]23)CC1 (relative stereo)	1680	–	85	–	Food intake (% of vehicle control) (Mus musculus [4]): 89.1%; Food intake (% of vehicle) (Mus musculus [5]): 81.1%; Food intake (% of vehicle control) (Mus musculus [6]): 81.6%
CN1CCN(CCCN(C(=O)Nc2ccc(F)c(Cl)c2)[C@@H]2CC[C@]3(c4cccc(F)c4)C[C@H]23)CC1 (relative stereo)	722	8.48	73	0	–
N#Cc1cccc([C@]23CC[C@@H](N(CCCCN4CCCCC4)C(=O)Nc4ccc(F)c(C(F)(F)F)c4)[C@H]2C3)c1 (relative stereo)	1160	–	72	–	Food intake (% of vehicle control) (Mus musculus [4]): 102%; Food intake (% of vehicle) (Mus musculus [5]): 92%; Food intake (% of vehicle control) (Mus musculus [6]): 101.1%
CS(=O)(=O)c1ccc([C@]23CC[C@@H](N(CCCN4CCCC4=O)C(=O)Nc4ccc(F)c(Cl)c4)[C@H]2C3)cc1 (relative stereo)	–	5.79	–	–	–
CN1CCN(CCCN(C(=O)Nc2ccc(F)c(Cl)c2)[C@@H]2CC[C@]3(c4cccc(N)c4)C[C@H]23)CC1 (relative stereo)	–	8.00	37	17	–
CN1CCN(CCCN(C(=O)Nc2ccc(F)c(Cl)c2)[C@@H]2CC[C@]3(c4ccc(OC(F)(F)F)cc4)C[C@H]23)CC1 (relative stereo)	578	–	96	15	Food intake (% of vehicle control) (Mus musculus [4]): 85.9%; Activity (Mus musculus [5]): 86.2%; Food intake (% of vehicle control) (Mus musculus [6]): 80.5%
CC(=O)Nc1cccc([C@]23CC[C@@H](N(CCCN4CCN(C)CC4)C(=O)Nc4ccc(F)c(Cl)c4)[C@H]2C3)c1 (relative stereo)	–	–	18	0	–
CN1CCN(CCCN(C(=O)Nc2ccc(F)c(Cl)c2)[C@@H]2CC[C@]3(c4cccnc4)C[C@H]23)CC1 (relative stereo)	–	–	25	11	–
N#Cc1cccc([C@]23CC[C@@H](N(CCN4CC[C@@H](O)C4)C(=O)Nc4ccc(F)c(Cl)c4)[C@H]2C3)c1 (stereo in doubt; (+)-23c) [listing 1 of 2 here]	–	7.89	–	–	AUC (Rattus norvegicus): 585 ng·h/mL
N#Cc1cccc([C@]23CC[C@@H](N(CCN4CC[C@@H](O)C4)C(=O)Nc4ccc(F)c(Cl)c4)[C@H]2C3)c1 (stereo in doubt; (+)-23c) [listing 2 of 2 here]	–	–	32	–	–
N#Cc1cccc([C@]23CC[C@@H](N(CCN4CC[C@@H](O)C4)C(=O)Nc4ccc(F)c(Cl)c4)[C@H]2C3)c1 (stereo in doubt; (-)-23d) [listing 1 of 2 here]	–	–	–	–	AUC (Rattus norvegicus): 2404 ng·h/mL
N#Cc1cccc([C@]23CC[C@@H](N(CCN4CC[C@@H](O)C4)C(=O)Nc4ccc(F)c(Cl)c4)[C@H]2C3)c1 (stereo in doubt; (-)-23d) [listing 2 of 2 here]	–	–	57	–	–
